Reference: ChEMBL document CHEMBL4402601, “Discovery of a Silicon-Containing Pan-Genotype Hepatitis C Virus NS5A Inhibitor” (J Med Chem, 2020)

Legend:
Hepatitis C virus [1] = assay: Antiviral activity against Hepatitis C virus subtype 1a H77 subgenomic replicon expressing NS5A infected in human HuH7 cells assessed as reduction in viral replication incubated for 3 days by luciferase reporter gene assay; format: functional, organism-based, Hepacivirus hominis; conditions: subtype 1a H77, Huh-7, 72 h
Outline: (§1)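 HCV replicon cell assay; inhibition of replication read as decrease in luciferase signal. Percent inhibition computed at each compound concentration; EC50 (pM) from nonlinear regression fit to a 4-parameter logistic equation. Values are means of triplicate wells, with each experiment run at least twice.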

Hepatitis C virus [2] = assay: Antiviral activity against Hepatitis C virus subtype 1b Con1 subgenomic replicon expressing NS5A infected in human HuH7 cells assessed as reduction in viral replication incubated for 3 days by luciferase reporter gene assay; format: functional, organism-based, Hepacivirus hominis; conditions: subtype 1b Con1, Huh-7, 72 h; outline: as §1
Hepatitis C virus [3] = assay: Antiviral activity against Hepatitis C virus subtype 6a subgenomic replicon expressing NS5A infected in human HuH7 cells assessed as reduction in viral replication incubated for 3 days by luciferase reporter gene assay; format: functional, organism-based, Hepacivirus hominis; conditions: Huh-7, 72 h; outline: as §1
Hepatitis C virus [4] = assay: Antiviral activity against Hepatitis C virus subtype 3a subgenomic replicon expressing NS5A infected in human HuH7 cells assessed as reduction in viral replication incubated for 3 days by luciferase reporter gene assay; format: functional, organism-based, Hepacivirus hominis; conditions: Huh-7, 72 h; outline: as §1
Hepatitis C virus [5] = assay: Potency index, ratio of EC50 of to EC50 of compound for antiviral activity against Hepatitis C virus subtype 6a subgenomic replicon expressing NS5A infected in human HuH7 cells assessed as reduction in viral replication incubated for 3 days by luciferase reporter gene assay; format: functional, Hepacivirus hominis
[6] = Ratio of drug distribution in mouse liver to drug distribution in mouse plasma measured after 3 hrs by UPLC-MS/MS analysis; format: ADME, cell-free
Outline: (§2)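 Oral dosing in mice and rats; compound measured in plasma and liver by UPLC-MS/MS at each time point, n = 3 (mean ± SD). LPR is mean liver concentration divided by mean plasma concentration.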

[7] = Ratio of drug distribution in rat liver to drug distribution in rat plasma measured after 8 hrs by UPLC-MS/MS analysis; format: ADME, cell-free; outline: as §2
[8] = Ratio of drug distribution in mouse liver to drug distribution in mouse plasma measured after 24 hrs by UPLC-MS/MS analysis; format: ADME, cell-free; outline: as §2
[9] = Drug distribution in rat plasma at 10 mg/kg, po incubated for 0.5 hrs by UPLC-MS/MS analysis; format: ADME, organism-based; outline: as §2
[10] = Drug distribution in rat liver at 10 mg/kg, po incubated for 8 hrs by UPLC-MS/MS analysis; format: ADME, organism-based; conditions: read-out: Drug uptake; outline: as §2
[11] = Ratio of drug distribution in mouse liver to drug distribution in mouse plasma measured after 0.5 hrs by UPLC-MS/MS analysis; format: ADME, cell-free; outline: as §2
[12] = Drug distribution in rat plasma at 10 mg/kg, po incubated for 3 hrs by UPLC-MS/MS analysis; format: ADME, organism-based; outline: as §2
[13] = Ratio of drug distribution in rat liver to drug distribution in rat plasma measured after 3 hrs by UPLC-MS/MS analysis; format: ADME, cell-free; outline: as §2
[14] = Drug distribution in rat liver at 10 mg/kg, po incubated for 0.5 hrs by UPLC-MS/MS analysis; format: ADME, organism-based; conditions: read-out: Drug uptake; outline: as §2
[15] = Drug distribution in rat plasma at 10 mg/kg, po incubated for 8 hrs by UPLC-MS/MS analysis; format: ADME, organism-based; outline: as §2
[16] = Drug distribution in mouse plasma at 10 mg/kg, po incubated for 24 hrs by UPLC-MS/MS analysis; format: ADME, organism-based; outline: as §2
[17] = Drug distribution in mouse plasma at 10 mg/kg, po incubated for 0.5 hrs by UPLC-MS/MS analysis; format: ADME, organism-based; outline: as §2
[18] = Drug distribution in mouse liver at 10 mg/kg, po incubated for 24 hrs by UPLC-MS/MS analysis; format: ADME, organism-based; conditions: read-out: Drug uptake; outline: as §2
[19] = Drug distribution in mouse plasma at 10 mg/kg, po incubated for 3 hrs by UPLC-MS/MS analysis; format: ADME, organism-based; outline: as §2
[20] = Drug distribution in rat liver at 10 mg/kg, po incubated for 3 hrs by UPLC-MS/MS analysis; format: ADME, organism-based; conditions: read-out: Drug uptake; outline: as §2
[21] = Drug distribution in mouse liver at 10 mg/kg, po incubated for 0.5 hrs by UPLC-MS/MS analysis; format: ADME, organism-based; conditions: read-out: Drug uptake; outline: as §2
[22] = Drug distribution in mouse liver at 10 mg/kg, po incubated for 3 hrs by UPLC-MS/MS analysis; format: ADME, organism-based; conditions: read-out: Drug uptake; outline: as §2
[23] = Ratio of drug distribution in rat liver to drug distribution in rat plasma measured after 0.5 hrs by UPLC-MS/MS analysis; format: ADME, cell-free; outline: as §2
[24] = Metabolic stability in mouse liver microsomes assessed as compound remaining at 1 uM incubated for 60 mins by UPLC-MS/MS analysis; format: ADME, Microsome; conditions: read-out: Stability
Outline: (§3)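 Pooled mouse, rat or human liver microsomes (0.5 mg/mL) with 1 μM compound, 1 mM NADPH, 5 mM MgCl₂ and 100 mM potassium phosphate pH 7.4. Pre-incubated 5 min at 37 °C, started with NADPH, then run 60 min at 37 °C. Quenched with ice-cold acetonitrile containing internal standard; parent remaining measured by UPLC-MS/MS.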

[25] = Metabolic stability in rat liver microsomes assessed as compound remaining at 1 uM incubated for 60 mins by UPLC-MS/MS analysis; format: ADME, Microsome; conditions: read-out: Stability; outline: as §3
[26] = Metabolic stability in human liver microsomes assessed as compound remaining at 1 uM incubated for 60 mins by UPLC-MS/MS analysis; format: ADME, Microsome; conditions: read-out: Stability; outline: as §3

Structure (SMILES)	EC50 (Hepatitis C virus [1]) [pM]	EC50 (Hepatitis C virus [2]) [pM]	EC50 (Hepatitis C virus [3]) [pM]	EC50 (Hepatitis C virus [4]) [pM]	further results
CC[Si](CC)(CC)c1ccc(N2[C@H](c3ccc(NC(=O)[C@@H]4CCCN4C(=O)[C@@H](NC(=O)OC)C(C)C)cc3)CC[C@H]2c2ccc(NC(=O)[C@@H]3CCCN3C(=O)[C@@H](NC(=O)OC)C(C)C)cc2)cc1	11	2.8	817	5.8	–
COC(=O)N[C@H](C(=O)N1CCC[C@H]1C(=O)Nc1ccc([C@@H]2CC[C@@H](c3ccc(NC(=O)[C@@H]4CCCN4C(=O)[C@@H](NC(=O)OC)C(C)C)cc3)N2c2cc(F)c(N3CC[Si](C)(C)CC3)c(F)c2)cc1)C(C)C	0.9	0.4	88	11	–
COC(=O)N[C@H](C(=O)N1CCC[C@H]1C(=O)Nc1ccc([C@@H]2CC[C@@H](c3ccc(NC(=O)[C@@H]4CCCN4C(=O)[C@@H](NC(=O)OC)[C@@H](C)OC)cc3)N2c2ccc(N3CC[Si](C)(C)CC3)c(F)c2)cc1)[C@@H](C)OC	12	2.9	242	6	–
COC(=O)N[C@H](C(=O)N1CCC[C@H]1C(=O)Nc1ccc([C@@H]2CC[C@@H](c3ccc(NC(=O)[C@@H]4CCCN4C(=O)[C@@H](NC(=O)OC)C(C)C)cc3)N2c2ccc(N3CC[Si](C)(C)CC3)c(F)c2)cc1)C(C)C	0.8	0.4	182	8.8	–
COC(=O)N[C@H](C(=O)N1CCC[C@H]1C(=O)Nc1ccc([C@@H]2CC[C@@H](c3ccc(NC(=O)[C@@H]4CCCN4C(=O)[C@@H](NC(=O)OC)[C@@H](C)OC)cc3)N2c2ccc([Si](C)(C)C(C)(C)C)cc2)cc1)[C@@H](C)OC	7.9	1.4	80	3	Ratio EC50 (Hepatitis C virus [5]): 10
COC(=O)N[C@H](C(=O)N1CCC[C@H]1C(=O)Nc1ccc([C@H]2CC[C@H](c3ccc(NC(=O)[C@@H]4CCCN4C(=O)[C@@H](NC(=O)OC)[C@@H](C)OC)cc3)N2c2ccc(N3CC[Si](C)(C)CC3)c(F)c2)cc1)[C@@H](C)OC	65	16	454	14	–
COC(=O)N[C@H](C(=O)N1CCC[C@H]1C(=O)Nc1ccc([C@H]2CC[C@H](c3ccc(NC(=O)[C@@H]4CCCN4C(=O)[C@@H](NC(=O)OC)[C@@H](C)OC)cc3)N2c2cc(F)c(N3CC[Si](C)(C)CC3)c(F)c2)cc1)[C@@H](C)OC	12	1.7	114	4.8	–
COC(=O)N[C@H](C(=O)N1CCC[C@H]1C(=O)Nc1ccc([C@H]2CC[C@H](c3ccc(NC(=O)[C@@H]4CCCN4C(=O)[C@@H](NC(=O)OC)C(C)C)cc3)N2c2cc(F)c(N3CC[Si](C)(C)CC3)c(F)c2)cc1)C(C)C	0.9	0.4	463	37	–
CC[Si](CC)(CC)c1ccc(N2[C@H](c3ccc(NC(=O)[C@@H]4CCCN4C(=O)[C@@H](NC(=O)OC)[C@@H](C)OC)cc3)CC[C@H]2c2ccc(NC(=O)[C@@H]3CCCN3C(=O)[C@@H](NC(=O)OC)[C@@H](C)OC)cc2)cc1	2.3	1	121	2	Ratio EC50 (Hepatitis C virus [5]): 7
COC(=O)N[C@H](C(=O)N1CCC[C@H]1c1nc2cc([C@@H]3CC[C@@H](c4cc5nc([C@@H]6CCCN6C(=O)[C@@H](NC(=O)OC)[C@@H](C)OC)[nH]c5cc4F)N3c3cc(F)c(N4CCC(c5ccc(F)cc5)CC4)c(F)c3)c(F)cc2[nH]1)[C@@H](C)OC	–	–	–	–	Kp at 3 h [6]: 0.39; Kp at 8 h [7]: 0.63; Kp at 24 h [8]: 0.11; concentration at 0.5 h [9]: 103 ng/mL; concentration at 8 h [10]: 18.9 ng/g; Kp at 0.5 h [11]: 0.43; concentration at 3 h [12]: 96.4 ng/mL; Kp at 3 h [13]: 1.1; concentration at 0.5 h [14]: 155 ng/g; concentration at 8 h [15]: 30.1 ng/mL; concentration at 24 h [16]: 718 ng/mL; concentration at 0.5 h [17]: 414 ng/mL; concentration at 24 h [18]: 69.6 ng/g; concentration at 3 h [19]: 1540 ng/mL; concentration at 3 h [20]: 102 ng/g; concentration at 0.5 h [21]: 94 ng/g; concentration at 3 h [22]: 193 ng/g; Kp at 0.5 h [23]: 1.5
COC(=O)N[C@H](C(=O)N1CCC[C@H]1C(=O)Nc1ccc([C@H]2CC[C@H](c3ccc(NC(=O)[C@@H]4CCCN4C(=O)[C@@H](NC(=O)OC)C(C)C)cc3)N2c2ccc(N3CC[Si](C)(C)CC3)c(F)c2)cc1)C(C)C	0.8	0.5	831	51	–
COC(=O)N[C@H](C(=O)N1CCC[C@H]1C(=O)Nc1ccc([C@@H]2CC[C@@H](c3ccc(NC(=O)[C@@H]4CCCN4C(=O)[C@@H](NC(=O)OC)[C@@H](C)OC)cc3)N2c2ccc([Si](C)(C)C)cc2)cc1)[C@@H](C)OC	12	1.6	247	7	–
COC(=O)N[C@H](C(=O)N1CCC[C@H]1C(=O)Nc1ccc([C@@H]2CC[C@@H](c3ccc(NC(=O)[C@@H]4CCCN4C(=O)[C@@H](NC(=O)OC)C(C)C)cc3)N2c2ccc(C(C)(C)C)cc2)cc1)C(C)C [OMBITASVIR]	–	–	–	–	remaining at 1 h, 1 µM [24]: 63.5%; remaining at 1 h, 1 µM [25]: 73.5%; remaining at 1 h, 1 µM [26]: 82.5%
